Experimental data from the EternaBench riboswitch data.

Test system: MS2 coat protein
Assay: apparent Kd, MS2 coat protein; higher = weaker binding; RNA-MaP array; FMN 200 µM where present
Summary of the method: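 Stalled E. coli RNA polymerase produced the designs on Illumina sequencing-chip clusters. SNAP-549-labelled MS2 coat protein was added from 0.7 or 1.5 nM, doubling to 3 µM, without and then with constant ligand, in 100 mM Tris-HCl pH 7.5, 80 mM KCl, 4 mM MgCl2, BSA, DTT, yeast tRNA and Tween-20. The apparent Kd is the median of filtered per-cluster fits of green signal normalised to red-channel RNA signal and control-cluster median Fmax.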

[1] = designed as: OFF switch for flavin mononucleotide, no ligand
[2] = ligand present: flavin mononucleotide, designed as: OFF switch for flavin mononucleotide
[3] = designed as: ON switch for flavin mononucleotide, no ligand
[4] = ligand present: flavin mononucleotide, designed as: ON switch for flavin mononucleotide

Sequence	apparent Kd [1] [nM]	apparent Kd [2] [nM]	apparent Kd [3] [nM]	apparent Kd [4] [nM]
UCAGGCUUCGAGAAGGACAUGAGGAUCACCCAUGUGCGUGUGAAGCAGCCGUGAGGCUGCAUCAUGUAGGAUAUCGGAGUCUGA	75.6	459	–	–
UCAGGUCGGGAAGGAUAUCGGCCGCGAAGAGCUCGAGAAGGUCCCGACAUGAGGAUCACCCAUGUUGAAGGGUCCUAACGUGCC	158	93.4	–	–
UCAGUAGAGUCAGGAUAUACGAAAGGCGAUCCAUACAUGAGGAUCACCCAUGUAGAAGGGACUCUACUGUAAGUCGGAAACGAC	309	21.9	–	–
UCAUAAAUUCGAGGAUAUCGGUGAUAAAGAAGACGAGAAGGCGAUUAGAGAGAGAUGUUUAUAGACAUGAGGAUCACCCAUGUU	–	–	30	24.8
UCAUCAGCGGGCGGAUCGGUUGGACAUGAGGAUCACCCAUGUAGAAGGACCGGUGGAUUCCGGCGGUAGGAUAUACAUUUGGUG	12.9	27.4	–	–
UCAUGACAUGAGGAUCACCCAUGUCAGGAUAUCUACAGAACCUCAUGUAAAAAACUGUAGAGAAGGGAUAUGAA	22	25	–	–
UCAUGAUGGAAGAAGGGAGUCGUGCAUAACAACUCAGGAUAUUUCACAUGAGGAUCACCCAUGUCGAAGUAACAAUGUUGAUUA	15.9	28	–	–
UCAUGAUGGAAGAAGGGAGUCGUGCAUGACAACUCAGGAUAUUUCACAUGAGGAUCACCCAUGUCGAAGUAACAAUGUUGAUCA	16.2	56.6	–	–
UCAUGUAUGUAGGAUAUCGAUGUCCUUGGACAUCGAGAAGGACGUACAUGAGGAUCACCCAUGUAACUUGCAUG	25.4	16.8	–	–
UCAUGUUUAGAGGAUAUGAUUACUCUAGAGUGAUCAGAAGGCUAGACAUGAGGAUCACCCAUGUCAGAACAUGU	34.4	24.8	–	–
UCAUUAUAAAUCCAUCAUAACUACAUGAGGAUCACCCAUGUGCAGGAUAUCGAUUAUUUUACUAACGAGAAGGGCAAAUACAGA	37.5	72.4	–	–
UCAUUAUAAAUCCAUCAUAACUACAUGAGGAUCACCCAUGUGCAGGAUAUCGAUUAUUUUACUAACGAGAAGGGCAUUUACAGA	51.1	181	–	–
UCAUUGGUUGUGAGGAUAUCGGUGUGAUGGAUUGUCGAGAAGGCACAUGAGGAUCACCCAUGUUUGUUUGGGCU	577	449	–	–
UCAUUUUUACAAGGAUAUCAAUAUAAUAUAAUAGCUACAUGAGGAUCACCCAUGUUUUAGCGUGGUGAGAAGGUGUAUUGUCGG	–	–	89.5	63
UCCACUGCUGAGAAGGGAUACGUCUGGCUCGCAUCAGGAUAUCGAUACAGUGCAGCAUGAGGACAUGAGGAUCACCCAUGUGUG	–	–	104	68.8
UCCACUGCUGAGAAGGGAUACGUGUGGUUCGCAUCAGGAUAUCGAUACAGUGCAGCAUGAGGACAUGAGGAUCACCCAUGUAUC	–	–	43	16.5
UCCACUGCUGAGAAGGGAUCCGUGUGGUUCGAAUCAGGAUAUCGAUACAGUGCAGCAUGAGGACAUGAGGAUCACCCAUGUAUC	–	–	13.2	11.3
UCCCGGGUGCAGAAGGGAUAGGCCUAUUUUCGUGGUAUCCAAACCUUACAUGAGGAUCACCCAUGUCAGGAUAUGCCCACGGGA	4.47	4.96	–	–
UCCCGUGUGGAAGGAUAUAGGACGAGGUGGGACAUGAGGAUCACCCAUGUGCUAGAAGGUCCGCAGCCGAUUGGCUUUUACGUG	9.2	28.1	–	–
UCCGAGUGAGGAUAUUGGAGUUGGUGCACUGCACAUAGGGUUAAGAAGGCACAUGAGGAUCACCCAUGUUACGU	41.3	40.9	–	–
UCCUAACAUGAGGAUCACCCAUGUGAGGAUAUGAUACUAUGUACUUCGGUACAUAGUAUCAGAAGGCACAUCCU	19.1	26	–	–
UCCUACAUGGGAGGAUAUGGGACAUGAGGAUCACCCAUGUGAAAAUUAAAUAUGCCGAGAGGCAACUAGAAGGCCCAUGUAGGU	–	–	35.8	19.2
UCCUAGCUAGGAUAUACCCAGGGUUUGUUCUCUAACAAAACACAUGAGGAUCACCCAUGUAGAAGGAGCCGGGA	76.9	70.8	–	–
UCCUCUUUGAAGAAGGCGUGGUUAUGCUAGCCGCGAGGAUAUUCACAUGAGGAUCACCCAUGUGGAUUUCAGUCCGCUCAAAAC	10.2	22.9	–	–
UCCUGGCGAGGAUAUACAAAGUUUUUUACGUUUUGUUACGAACAUGAGGAUCACCCAUGUAGAAGGUGCUACUG	78	67.3	–	–
UCCUUCUGUUGAGGAUAUGUAAGACAGCAGCUGCUAUGGCGGCACGCUGAUACAGAAGGCAACAUGAGGAUCACCCAUGUUCAA	20.4	73	–	–
UCCUUGGUACAGAAGGACCGAGCUCCGUAGCAGGUAGGAUAUGUACAUGAGGAUCACCCAUGUCAGCGGUAAUUGCCAGUAUAC	54.6	27.7	–	–
UCCUUGUAAGGAUAUCGACGGCUACUCAAUUAAGCCGAUGCUGAGAAGGUACAUGAGGAUCACCCAUGUCUGGU	52.1	275	–	–

Sequence	apparent Kd [1] [nM]	apparent Kd [2] [nM]	apparent Kd [3] [nM]	apparent Kd [4] [nM]
UCGAAACAGACAGGAUAUGCAGGGAGGUGCCGGUACAUGAGGAUCACCCAUGUAGAAGGGUCUCGAGUUGAACUUCAGUCAAAG	9.61	19.5	–	–
UCGAGCAGGGAAUGGACGCUGAAGUAGGAUAUCCGCGUGGCCGUCCACAUGAGGAUCACCCAUGUGGAGAAGGGCUACAGCGAA	5.5	5.63	–	–
UCGAUGCUAGGAUAUACUUAUAAAACUACUGUAGAGUCUUCACAUGAGGAUCACCCAUGUAGAAGGAGCAUCUA	20	16	–	–
UCGCUGCGAGGAUAUACGUUUGCGCGUUUUCGUUUGCGCGUACAUGAGGAUCACCCAUGUAGAAGGCGCGCUGC	15.4	15.5	–	–
UCGGCGCGAGGAUAUGCGGCUGGUGCUUCGGGCCCUGGCGUACAUGAGGAUCACCCAUGUAGAAGGCGCGCCGC	11.7	14.7	–	–
UCUAAUUAGUGAGGAUAUGCAUAAUUUAUAACUGCAGAAGGCACAAACCUCAAGACAUGAGGAUCACCCAUGUGGAAUAUAGAU	93.8	215	–	–
UCUAGACAUGAGGAUCACCCAUGUGAGGAUAUGAUGCGAUCGUCGAAAGACGAUAGCAUCAGAAGGCACAUAUG	154	469	–	–
UCUAUGUAGAUUCAUCAAUACAGUAAGGAUAUGAGAUACAUGAGGAUCACCCAUGUGCAUGUGGAUUAGAAGGUACAAUUAACU	293	188	–	–
UCUCGAUGUGUAGGAUAUCUGAUCACUAUGACAAGAGAAGGGCACAUGAGGAUCACCCAUGUGGAGGACCACUGGUUCAGAUUA	35.8	64.9	–	–
UCUGCCGCCGUGAGGAUAUGCCCAAACAAACGCGGGCAGAAGGCACAUGAGGAUCACCCAUGUCCCGCGGUUUU	19.6	36.3	–	–
UCUGCCGCCGUGAGGAUAUGCCCAAAUAAAAGCGGGCAGAAGGCACAUGAGGAUCACCCAUGUCCUGCGGUUUU	22.1	93.6	–	–
UGAAAGCUAGGAUAUACAUGAGGAUCACCCAUGUACCGGCUUGGCCCUGGUCCAAAGUGUAGAAGGAGCACGCC	28.2	50.3	–	–
UGAAAUCAUGUAGGAUAUGCAUGGCGAAGCUACGCAGAAGGACAUGAGGAUCACCCAUGUUAUAGCUACCCAGUUCGGUGGCAC	46	136	–	–
UGAAUCAUGCCAUGCGCUGACAUGAGGAUCACCCAUGUGUACAAGGAUAUGUUGGUCGACGAUCGGCAGAAGGUGUAAUGGGAU	319	764	–	–
UGACGGAGCUGAGGAUAUAACAUGAGGAUCACCCAUGUAAGUCUCCAGGAAACUGGAGACAAAUGUUAGAAGGCAGCUCCGUCA	39.4	50.7	–	–
UGACGGCACACAGGAUAUAGCGCAGAAAGUACGCUAGAAGGGUGAGCACUCGUCCGGGCACAUGAGGAUCACCCAUGUCGUCGA	–	–	204	472
UGAGAUCAUGUAGGAUAUGCAUGGCGAAGCUACGCAGAAGGACAUGAGGAUCACCCAUGUUAUAGCUACCCAGUUCGGUGGCAA	44.4	86.7	–	–
UGAGAUGUAGUAGGAUAUCAGGUUACAUGAGGAUCACCCAUGUUAGAUUGGUGGAUAGAUGUUGAUGAGAAGGACUUUUGAGUU	63.5	100	–	–
UGAGCAACAGGAUAUAUGUGGCGUCCGUGAGGACGAAGGUUACAUGAGGAUCACCCAUGUAGAAGGGUUGUUCU	169	366	–	–
UGAGCAUCAGGAUAUACGUGACGACCGUGAGGUCGAAGGUUACAUGAGGAUCACCCAUGUAGAAGGGAUGUUCU	26.5	57.9	–	–
UGAGCAUGAGGAUAUACUUGGCGUGCGUGAGCACGAGGUUUACAUGAGGAUCACCCAUGUAGAAGGCAUGUUCU	18.2	51.6	–	–
UGAGCCGGCACUGAGGAUAUUCAUAUUUAAACAUGAGGAUCACCCAUGUAGGCCAGAAGGCCUUGGGAGAAGGCAGGUCGGCUCU	–	–	399	24.6
UGAGCCUCGUGAGGAUAUACAUGAGGAUCACCCAUGUAAAUGGAAUAACGGAGGAAACUCCGAAUGUAGAAGGCACGAGGCUCA	81.3	840	–	–
UGAUAGGACAGAGGAUAUACAGAUAGGAUCUACUAUCAAACAAUCCUGACAUGAGGAUCACCCAUGUAGAAGGCUGUCCUAUCU	22.5	86.5	–	–
UGAUAGGACAGAGGAUAUACAGAUAGGAUCUACUAUCAAACAUUCCUGACAUGAGGAUCACCCAUGUAGAAGGCUGUCCUAUCU	21.9	72.8	–	–
UGAUAGGACAGAGGAUAUACCGAUAGGAUCUACUAUCGAAGAAUCCUUACAUGAGGAUCACCCAUGUAGAAGGCUGUCCUAUCU	20.4	29.6	–	–
UGAUCGAGAGAUCUUAGAUUCUGGUAGGAUAUACAUAAUGUAAUAUAGACAUGAGGAUCACCCAUGUAGAAGGACUAGAGUCUA	8.49	24.3	–	–
